# Measured values from ChEMBL document CHEMBL2311304, “Design, synthesis and in vitro and in vivo antitumor activities of novel bivalent β-carbolines” (Eur J Med Chem, 2013).
# System: A-375
# Assay: Cytotoxicity against human malignant melanoma A375 cells assessed as reduction in optical density by MTT assay
# Assay type: functional, cell-based
# Conditions: not given
# Summary of the method: (§1)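 Cells were cultured in RPMI-1640 with 10% (v/v) fetal calf serum, 100 µg ml-1 penicillin and 100 µg ml-1 streptomycin at 37 °C in humidified 5% CO2. Compounds were dissolved in DMSO, with final DMSO at 2% (v/v) or lower. MTT staining was used, with three replicate wells per point. IC50 is the concentration giving a 50% drop in optical density versus untreated cells.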
row,SMILES,IC50
1,COc1ccc2c3ccnc(C)c3n(CCCCn3c4cc(OC)ccc4c4ccnc(C)c43)c2c1,6.2 µM
2,c1ccc2c(c1)c1ccncc1n2CCCCCCn1c2ccccc2c2ccncc21,10.8 µM
3,COc1cc(-c2nccc3c4ccccc4n(CCCCCCn4c5ccccc5c5ccnc(-c6cc(OC)c(OC)c(OC)c6)c54)c23)cc(OC)c1OC,5.9 µM
4,c1cncc(-c2nccc3c4ccccc4n(CCCCCCn4c5ccccc5c5ccnc(-c6cccnc6)c54)c23)c1,5.3 µM

# System: Mus musculus
# Assay: Toxicity in C57BL/6 mouse assessed as maximum weight loss at 10 mg/kg, ip
# Assay type: organism-based
# Set-up: dose 10 mg/kg, route intraperitoneal
# Conditions: in vivo
row,SMILES,Activity
1,COc1ccc2c3ccnc(C)c3n(CCCCn3c4cc(OC)ccc4c4ccnc(C)c43)c2c1,7.7%

# System: not listed separately
# Assay: Antitumor activity in mouse Sarcoma 180 cells inoculated mouse assessed as tumor inhibition rate at one fifth of LD50 concentration once a day for consecutive 7 days by ip
# Assay type: functional
# Set-up: scale not given: the % may be the effect or the level left
# Conditions: not given
# Summary of the method: (§2)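 Each tumour line was first grown in mice for 7 days, then harvested. Viable cells (2 × 10^6 per mouse) were injected s.c. into the armpit. Dosing began 24 h later: i.p., about one fifth of LD50, daily for 7 days, 10 female mice per group. […] Body weight was recorded every 3 days. Tumours were excised and weighed on day 21 to give inhibition rate.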
row,SMILES,Activity
1,c1cncc(-c2nccc3c4ccccc4n(CCCCCCn4c5ccccc5c5ccnc(-c6cccnc6)c54)c23)c1,40.5%

# System: Mus musculus
# Assay: Toxicity in C57BL/6 mouse assessed as heart damage at 1 to 500 mg/kg, ip for 14 days
# Assay type: organism-based
# Set-up: dose 1-500 mg/kg, route intraperitoneal
# Conditions: in vivo, 336 h
# Summary of the method: (§3)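 Healthy C57BL/6 mice (9–12 weeks, 18–22 g) were fasted overnight with free access to water. Each received a single i.p. dose of 1.0–500 mg kg-1 in 0.5% CMC-Na, 10 mice per group (5 male, 5 female). Mice were watched continuously for 2 h, intermittently to 24 h, then occasionally to 14 days for tremor, twitch, jumping and supination. At day 14 they were killed and heart, liver and kidneys were examined macroscopically.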
row,SMILES,Activity
1,COc1ccc2c3ccnc(C)c3n(CCCCn3c4cc(OC)ccc4c4ccnc(C)c43)c2c1,Non-toxic
2,c1ccc2c(c1)c1ccncc1n2CCCCCCn1c2ccccc2c2ccncc21,Non-toxic
3,COc1cc(-c2nccc3c4ccccc4n(CCCCCCn4c5ccccc5c5ccnc(-c6cc(OC)c(OC)c(OC)c6)c54)c23)cc(OC)c1OC,Non-toxic
4,c1cncc(-c2nccc3c4ccccc4n(CCCCCCn4c5ccccc5c5ccnc(-c6cccnc6)c54)c23)c1,Non-toxic

# System: Mus musculus
# Assay: Neurotoxicity in C57BL/6 mouse at 1 to 500 mg/kg, ip for 14 days
# Assay type: toxicity, organism-based
# Set-up: dose 1-500 mg/kg, route intraperitoneal
# Conditions: in vivo, 336 h
# Summary of the method: as §3
row,SMILES,Activity
1,COc1ccc2c3ccnc(C)c3n(CCCCn3c4cc(OC)ccc4c4ccnc(C)c43)c2c1,Non-toxic
2,c1ccc2c(c1)c1ccncc1n2CCCCCCn1c2ccccc2c2ccncc21,Non-toxic
3,COc1cc(-c2nccc3c4ccccc4n(CCCCCCn4c5ccccc5c5ccnc(-c6cc(OC)c(OC)c(OC)c6)c54)c23)cc(OC)c1OC,Non-toxic
4,c1cncc(-c2nccc3c4ccccc4n(CCCCCCn4c5ccccc5c5ccnc(-c6cccnc6)c54)c23)c1,Non-toxic

# System: Mus musculus
# Assay: Toxicity in C57BL/6 mouse assessed as maximum weight loss at 40 mg/kg, ip
# Assay type: organism-based
# Set-up: dose 40 mg/kg, route intraperitoneal
# Conditions: in vivo
# Summary of the method: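 Tumor-bearing mice, 10 females per group, were inoculated s.c. in the armpit with 2 × 10^6 viable tumor cells. Compound was given i.p. once daily for 7 consecutive days, starting 24 h after inoculation. […] Body weight was recorded every 3 days until sacrifice on day 21.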
row,SMILES,Activity
1,c1ccc2c(c1)c1ccncc1n2CCCCCCn1c2ccccc2c2ccncc21,15%
2,COc1cc(-c2nccc3c4ccccc4n(CCCCCCn4c5ccccc5c5ccnc(-c6cc(OC)c(OC)c(OC)c6)c54)c23)cc(OC)c1OC,7.2%

# System: Mus musculus
# Assay: Toxicity in C57BL/6 mouse assessed as maximum weight loss at 50 mg/kg, ip
# Assay type: organism-based
# Set-up: dose 50 mg/kg, route intraperitoneal
# Conditions: in vivo
row,SMILES,Activity
1,c1cncc(-c2nccc3c4ccccc4n(CCCCCCn4c5ccccc5c5ccnc(-c6cccnc6)c54)c23)c1,11.9%

# System: Mus musculus
# Assay: Toxicity in C57BL/6 mouse assessed as liver damage at 1 to 500 mg/kg, ip for 14 days
# Assay type: organism-based
# Set-up: dose 1-500 mg/kg, route intraperitoneal
# Conditions: in vivo, 336 h
# Summary of the method: as §3
row,SMILES,Activity
1,COc1ccc2c3ccnc(C)c3n(CCCCn3c4cc(OC)ccc4c4ccnc(C)c43)c2c1,Non-toxic
2,c1ccc2c(c1)c1ccncc1n2CCCCCCn1c2ccccc2c2ccncc21,Non-toxic
3,COc1cc(-c2nccc3c4ccccc4n(CCCCCCn4c5ccccc5c5ccnc(-c6cc(OC)c(OC)c(OC)c6)c54)c23)cc(OC)c1OC,Non-toxic
4,c1cncc(-c2nccc3c4ccccc4n(CCCCCCn4c5ccccc5c5ccnc(-c6cccnc6)c54)c23)c1,Non-toxic

# System: BGC-823
# Assay: Cytotoxicity against human gastric carcinoma BGC823 cells assessed as reduction in optical density by MTT assay
# Assay type: functional, cell-based
# Conditions: not given
# Summary of the method: as §1
row,SMILES,IC50
1,COc1ccc2c3ccnc(C)c3n(CCCCn3c4cc(OC)ccc4c4ccnc(C)c43)c2c1,75.7 µM
2,c1ccc2c(c1)c1ccncc1n2CCCCCCn1c2ccccc2c2ccncc21,13.8 µM
3,COc1cc(-c2nccc3c4ccccc4n(CCCCCCn4c5ccccc5c5ccnc(-c6cc(OC)c(OC)c(OC)c6)c54)c23)cc(OC)c1OC,> 200 µM
4,c1cncc(-c2nccc3c4ccccc4n(CCCCCCn4c5ccccc5c5ccnc(-c6cccnc6)c54)c23)c1,14.1 µM

# System: B16
# Assay: Antitumor activity in mouse B16 melanoma cell lines cells inoculated mouse assessed as tumor inhibition rate at one fifth of LD50 concentration once a day for consecutive 7 days by ip
# Assay type: functional
# Set-up: scale not given: the % may be the effect or the level left
# Conditions: not given
# Summary of the method: as §2
row,SMILES,Activity
1,c1ccc2c(c1)c1ccncc1n2CCCCCCn1c2ccccc2c2ccncc21,24.8%
2,c1cncc(-c2nccc3c4ccccc4n(CCCCCCn4c5ccccc5c5ccnc(-c6cccnc6)c54)c23)c1,24.3%

# System: SK-OV-3
# Assay: Cytotoxicity against human ovary adenocarcinoma SKOV3 cells assessed as reduction in optical density by MTT assay
# Assay type: functional, cell-based
# Conditions: SK-OV-3, Female gonad
# Summary of the method: as §1
row,SMILES,IC50
1,COc1ccc2c3ccnc(C)c3n(CCCCn3c4cc(OC)ccc4c4ccnc(C)c43)c2c1,7.1 µM
2,c1ccc2c(c1)c1ccncc1n2CCCCCCn1c2ccccc2c2ccncc21,38.9 µM
3,COc1cc(-c2nccc3c4ccccc4n(CCCCCCn4c5ccccc5c5ccnc(-c6cc(OC)c(OC)c(OC)c6)c54)c23)cc(OC)c1OC,> 200 µM
4,c1cncc(-c2nccc3c4ccccc4n(CCCCCCn4c5ccccc5c5ccnc(-c6cccnc6)c54)c23)c1,14.9 µM

# System: Mus musculus
# Assay: Toxicity in C57BL/6 mouse assessed as kidney damage at 1 to 500 mg/kg, ip for 14 days
# Assay type: organism-based
# Set-up: dose 1-500 mg/kg, route intraperitoneal
# Conditions: in vivo, 336 h
# Summary of the method: as §3
row,SMILES,Activity
1,COc1ccc2c3ccnc(C)c3n(CCCCn3c4cc(OC)ccc4c4ccnc(C)c43)c2c1,Non-toxic
2,c1ccc2c(c1)c1ccncc1n2CCCCCCn1c2ccccc2c2ccncc21,Non-toxic
3,COc1cc(-c2nccc3c4ccccc4n(CCCCCCn4c5ccccc5c5ccnc(-c6cc(OC)c(OC)c(OC)c6)c54)c23)cc(OC)c1OC,Non-toxic
4,c1cncc(-c2nccc3c4ccccc4n(CCCCCCn4c5ccccc5c5ccnc(-c6cccnc6)c54)c23)c1,Non-toxic

# System: not listed separately
# Assay: Antitumor activity in mouse Lewis lung cancer cells inoculated mouse assessed as tumor inhibition rate at one fifth of LD50 concentration once a day for consecutive 7 days by ip
# Assay type: functional, Cancer cell lines
# Set-up: scale not given: the % may be the effect or the level left
# Conditions: not given
# Summary of the method: as §2
row,SMILES,Activity
1,COc1ccc2c3ccnc(C)c3n(CCCCn3c4cc(OC)ccc4c4ccnc(C)c43)c2c1,38.1%
2,c1ccc2c(c1)c1ccncc1n2CCCCCCn1c2ccccc2c2ccncc21,37.7%
3,COc1cc(-c2nccc3c4ccccc4n(CCCCCCn4c5ccccc5c5ccnc(-c6cc(OC)c(OC)c(OC)c6)c54)c23)cc(OC)c1OC,43.3%
4,c1cncc(-c2nccc3c4ccccc4n(CCCCCCn4c5ccccc5c5ccnc(-c6cccnc6)c54)c23)c1,43.2%

# System: KB
# Assay: Cytotoxicity against human epidermoid carcinoma of the nasopharynx KB cells assessed as reduction in optical density by MTT assay
# Assay type: functional, cell-based
# Conditions: not given
# Summary of the method: as §1
row,SMILES,IC50
1,COc1ccc2c3ccnc(C)c3n(CCCCn3c4cc(OC)ccc4c4ccnc(C)c43)c2c1,2.8 µM
2,c1ccc2c(c1)c1ccncc1n2CCCCCCn1c2ccccc2c2ccncc21,13.9 µM
3,COc1cc(-c2nccc3c4ccccc4n(CCCCCCn4c5ccccc5c5ccnc(-c6cc(OC)c(OC)c(OC)c6)c54)c23)cc(OC)c1OC,> 200 µM
4,c1cncc(-c2nccc3c4ccccc4n(CCCCCCn4c5ccccc5c5ccnc(-c6cccnc6)c54)c23)c1,13.3 µM

# System: not listed separately
# Assay: Acute toxicity in ip treated C57BL/6 mouse for 14 days
# Assay type: organism-based
# Conditions: in vivo
# Summary of the method: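 C57BL/6 mice (9–12 weeks, 18–22 g) were fasted overnight with free water. They received single i.p. doses of 1.0–500 mg kg-1 in 0.5% CMC-Na, 10 mice per group (5 male, 5 female). Mice were watched continuously for 2 h, then intermittently to 24 h, then occasionally to 14 days. Heart, liver and kidneys were checked macroscopically. LD50 was derived graphically.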
row,SMILES,LD50 at 336 h
1,c1ccc2c(c1)c1ccncc1n2CCCCCCn1c2ccccc2c2ccncc21,200 mg/kg
2,COc1cc(-c2nccc3c4ccccc4n(CCCCCCn4c5ccccc5c5ccnc(-c6cc(OC)c(OC)c(OC)c6)c54)c23)cc(OC)c1OC,200 mg/kg

# System: 769-P
# Assay: Cytotoxicity against human renal carcinoma 769-P cells assessed as reduction in optical density by MTT assay
# Assay type: functional, cell-based
# Conditions: not given
# Summary of the method: as §1
row,SMILES,IC50
1,COc1ccc2c3ccnc(C)c3n(CCCCn3c4cc(OC)ccc4c4ccnc(C)c43)c2c1,65.6 µM
2,c1ccc2c(c1)c1ccncc1n2CCCCCCn1c2ccccc2c2ccncc21,12.8 µM
3,COc1cc(-c2nccc3c4ccccc4n(CCCCCCn4c5ccccc5c5ccnc(-c6cc(OC)c(OC)c(OC)c6)c54)c23)cc(OC)c1OC,16.8 µM
4,c1cncc(-c2nccc3c4ccccc4n(CCCCCCn4c5ccccc5c5ccnc(-c6cccnc6)c54)c23)c1,> 200 µM

# System: H22
# Assay: Antitumor activity in mouse H22 liver cancer cells inoculated mouse assessed as tumor inhibition rate at one fifth of LD50 concentration once a day for consecutive 7 days by ip
# Assay type: functional
# Set-up: scale not given: the % may be the effect or the level left
# Conditions: not given
# Summary of the method: as §2
row,SMILES,Activity
1,c1ccc2c(c1)c1ccncc1n2CCCCCCn1c2ccccc2c2ccncc21,31.2%
2,c1cncc(-c2nccc3c4ccccc4n(CCCCCCn4c5ccccc5c5ccnc(-c6cccnc6)c54)c23)c1,35%

# System: CT26
# Assay: Antitumor activity in mouse CT26 colon cancer cells inoculated mouse assessed as tumor inhibition rate at one fifth of LD50 concentration once a day for consecutive 7 days by ip
# Assay type: functional
# Set-up: scale not given: the % may be the effect or the level left
# Conditions: not given
# Summary of the method: as §2
row,SMILES,Activity
1,COc1ccc2c3ccnc(C)c3n(CCCCn3c4cc(OC)ccc4c4ccnc(C)c43)c2c1,45.5%
2,c1ccc2c(c1)c1ccncc1n2CCCCCCn1c2ccccc2c2ccncc21,32.4%
3,COc1cc(-c2nccc3c4ccccc4n(CCCCCCn4c5ccccc5c5ccnc(-c6cc(OC)c(OC)c(OC)c6)c54)c23)cc(OC)c1OC,45.8%
4,c1cncc(-c2nccc3c4ccccc4n(CCCCCCn4c5ccccc5c5ccnc(-c6cccnc6)c54)c23)c1,50.6%
